SENP8 block-1 – SENP8 protease inhibitors, primary screen, biochemical, luminescence; inhibition, % at 10 µM; Sentrin-specific protease 8 (Homo sapiens), Q96LD8; purified SENP8, Z-RLRGG-aminoluciferin cleavage; 1.2% of 330,000 active; AID 2540, 2010; in the data active = inhibition above about 50%
SENP8 block-2 – human SENP8 protease inhibitors, primary screen, biochemical, fluorescence, Nedd8 protein substrate, uHTS. Sentrin-specific protease 8 (Homo sapiens), Q96LD8. recombinant SENP8. inhibition, % at 20 µM. 0.64% of 360,000 active; in the data active = inhibition mostly above about 40%, no sharp cut-off; inactive = mostly below about 27%
CendR NRP1 mod – modulators of CendR peptide binding to NRP-1, primary screen, biochemical, fluorescence polarization, uHTS. Neuropilin-1 (Homo sapiens), O14786. FAM-RPARPAR peptide binding to NRP-1. inhibition, % at 25 µM. 0.85% of 360,000 active. AID 602438, 2012;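 active = inhibition or corrected inhibition above about 18%, plus a signal ratio from 0.5 to 1.5, limit read from the data, passing the limit was not always enough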
SENP1 inh – human SENP1 catalytic domain inhibitors, primary screen, biochemical, FRET, uHTS | Sentrin-specific protease 1 (Homo sapiens), Q9P0U3 | recombinant SENP1 catalytic domain, CyPet-SUMO1-YPet FRET cleavage | inhibition, % at 10 µM | 0.21% of 360,000 active;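 active = inhibition at least 30% at 10 µM, raw YFP signal under a set limit, fluorescence ratio 0.5 to 1.5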;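 also: 0% = enzyme with DMSO and 100% = no enzyme wells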
Target sequence (Q9P0U3 419-644 limits assumed): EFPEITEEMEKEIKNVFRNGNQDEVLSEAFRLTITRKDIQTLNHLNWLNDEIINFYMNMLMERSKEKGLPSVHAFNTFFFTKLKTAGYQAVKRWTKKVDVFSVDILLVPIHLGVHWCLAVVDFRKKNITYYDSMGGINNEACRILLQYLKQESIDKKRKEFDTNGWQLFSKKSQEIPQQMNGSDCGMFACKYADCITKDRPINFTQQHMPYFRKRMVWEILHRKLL
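Controls: no-enzyme wells low, DMSO-plus-enzyme wells high control. Test system: human recombinant His6-tagged SENP1 catalytic domain enzyme. Reagent: SFCypet-SUMO1-SFYpet FRET protein substrate, 25 nM final. Doses: one dose per compound, 10 µM, 0.5% DMSO. Detection: FRET, CFP and YFP emission. Timing: 50 min reaction at room temperature.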
SENP7 block – SENP7 protease inhibitors, primary screen, biochemical, luminescence, uHTS | AID 434973, 2010 | Sentrin-specific protease 7 (Homo sapiens), Q9BQF6 | recombinant SENP7, Z-RLRGG-aminoluciferin luminescence, 40 min | 1.5% of 330,000 active | inhibition, % at 5 µM;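 active = inhibition above about 50% at the single test dose, limit read from the data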;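 also: plate controls were DMSO with enzyme for no effect and no enzyme buffer wells for full effect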
Target sequence (Q9BQF6 706-1050 limits assumed): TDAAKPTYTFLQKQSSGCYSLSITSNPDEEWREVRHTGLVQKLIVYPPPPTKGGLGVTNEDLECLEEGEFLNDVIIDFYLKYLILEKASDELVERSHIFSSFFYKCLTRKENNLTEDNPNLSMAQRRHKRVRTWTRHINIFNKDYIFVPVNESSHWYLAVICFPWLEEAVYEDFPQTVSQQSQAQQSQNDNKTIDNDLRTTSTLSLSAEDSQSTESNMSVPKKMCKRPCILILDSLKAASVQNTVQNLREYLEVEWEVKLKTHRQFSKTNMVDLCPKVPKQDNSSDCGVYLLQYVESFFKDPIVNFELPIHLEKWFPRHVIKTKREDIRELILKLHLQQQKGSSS
SENP6 inh – SENP6 protease inhibitors, primary screen, biochemical, luminescence, uHTS. 1.8% of 330,000 active. inhibition, % at 10 µM. Sentrin-specific protease 6 (Homo sapiens), Q9GZR1. Recombinant SENP6 catalytic domain, aminoluciferin luminescence;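 active = inhibition above about 50% at the single tested dose, limit read from the data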;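 also: plate controls were DMSO wells with enzyme for no effect and DMSO wells lacking enzyme for full effect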
SENP8 confirm – SENP8 protease inhibitors, retest, confirmation, biochemical, luminescence, single concentration; inhibition, % at 12.5 µM; shares compounds with SENP7 block; Recombinant SENP8, Z-RLRGG-aminoluciferin luminescence, 60 min; 40% of 6,200 active;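 active = mean inhibition across replicates above about 50%, limit read from the data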
SENP6 conf – SENP6 protease inhibitors, confirmation, biochemical, luminescence, single concentration | inhibition, % at 12.5 µM | shares compounds with SENP7 block | recombinant SENP6, Z-RLRGG-aminoluciferin luminescence | 58% of 6,200 active
SENP7 conf – SENP7 protease inhibitors, retest, confirmation, biochemical, luminescence, single concentration; inhibition, % at 12.5 µM; shares compounds with SENP7 block; 69% of 6,200 active; recombinant SENP7, Z-RLRGG-aminoluciferin luminescence, 40 min
Casp3 SENP sel – caspase-3 protease inhibitors, confirmation, selectivity assay for SENP inhibitor project, biochemical, single concentration | shares compounds with SENP7 block | 60% of 6,200 active | purified caspase-3, Z-DEVD-aminoluciferin luminescence, 60 min | inhibition, % at 12.5 µM;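 active = mean inhibition above about 50%, limit read from the data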;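 also: plate controls were enzyme with DMSO for no effect and wells without caspase-3 for full effect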
Luc interf – luminescence interference (SENP counter-screen); inhibition, % at 12.5 µM; shares compounds with SENP7 block; Pre-incubated SENP8/Z-RLRGG-aminoluciferin, luciferase luminescence interference; 39% of 6,200 active; AID 488919;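 active = mean inhibition above about 50% when retested at one dose, limit read from the data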;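 also: plate controls were DMSO wells with completed reaction for no effect and substrate without enzyme for full effect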
Active calls of the source: *; i = inactive; . = not tested or not shown. An excerpt weighted towards active compounds, which were near 3.3% of everything screened.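 The calls were made as follows, unless noted: active = mean inhibition above about 50% in the one-dose retest (limit read from the data); inactive = the rest.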

SMILES	SENP8 block-1	SENP8 block-2	CendR NRP1 mod	SENP1 inh	SENP7 block	SENP6 inh	SENP8 confirm	SENP6 conf	SENP7 conf	Casp3 SENP sel	Luc interf
O=C(CSc1nnnn1-c1ccccc1)NCCCN1CCCC1=O	4	2	2	1	5	12	.	.	.	.	.
C=CCn1c2ccccc2c(=O)c2cc(C#CC3(O)CCCCC3)ccc21	71*	-454	-6	-32	43	76*	9	79*	93*	60*	-4
O=C(CCCN1C(=O)/C(=C/c2ccccc2Cl)SC1=S)N1CCOCC1	86*	8	11	1	88*	80*	32	55*	64*	63*	34
COc1ccc(NC(=O)Nc2cc(C)ccn2)cc1	.	24	13	2	.	.	.	.	.	.	.
O=C(CSc1nc2ccccc2c(=O)n1-c1cccc(C(F)(F)F)c1)NC1CC1	-10	16	16	1	1	32	.	.	.	.	.
COc1ccc(NC(=O)c2ccccc2NC(=O)c2ccccc2)cc1	-2	13	3	-1	-5	5	.	.	.	.	.
CCOc1ccc(/C=C2\CCC(C3CCCC3)C2=O)cc1 (configuration not stated)	31	11	5	1	71*	11	16	18	15	36	4
COc1ccc2cc(C#N)c(SCC(=O)N3CCCC3)nc2c1	3	-255	-2	-27	-3	-13	.	.	.	.	.
O=C(NCC(F)(F)F)C1C(=O)Nc2ccccc2C(=O)N1Cc1ccccc1 (configuration not stated)	.	5	16	7	.	.	.	.	.	.	.
COC(=O)c1ccccc1-c1ccc(C=O)o1	7	-9	-11	3	0	-2	.	.	.	.	.
COc1cc(OC)cc(C(=O)N=c2sc3ccccc3n2C)c1	-7	-419	-4	2	51*	0	-2	3	2	12	10
Cc1ccnc(NC(=O)CCC(=O)c2cccs2)c1	75*	-31	3	-4	56*	87*	92*	91*	99*	95*	91*
Fc1cccc(-c2cc3nc4c(c(N5CCOCC5)n3n2)CCCC4)c1	-12	-172	4	1	5	-1	.	.	.	.	.
CCOC(=O)C(C)On1c(-c2ccccc2)nc2ccc([N+](=O)[O-])cc21 (configuration not stated)	71*	15	-2	1	76*	84*	28	25	66*	59*	61*
CC(C)(O)C#Cc1ccc(CNC[C@H]2O[C@@H](n3cnc4c(N)ncnc43)[C@H](O)[C@@H]2O)s1	.	-2	-15	-1	4	.	.	.	.	.	.
COc1ccc(CN(C)C[C@@H]2OCCCC[C@H](C)Oc3ccc(NC(=O)Nc4ccc(F)cc4)cc3C(=O)N([C@H](C)CO)C[C@H]2C)cc1	.	14	-4	1	.	.	.	.	.	.	.
CCNC(=O)C1(C)CCN(C(=O)c2cccc(C#N)c2)C1 (configuration not stated)	.	13	-3	2	.	.	.	.	.	.	.
COc1ccc(CNC(=O)/C=C/[C@H]2O[C@@H](n3cc(C)c(=O)[nH]c3=O)C[C@@H]2O)cc1	.	30	8	0	.	.	.	.	.	.	.
Cc1nc2sc(-c3ccccc3)cc2c(=O)[nH]1	76*	-64	-1	-23	-6	86*	37	82*	98*	92*	29
CC(C)Cc1csc(NC(=O)c2ccc(Cl)cc2)c1C(=O)O	91*	-64	8	3	22	94*	95*	97*	99*	87*	76*
COc1ccc(-c2nc3ccccc3n(CC(C)C)c2=O)cc1	.	22	4	1	.	.	.	.	.	.	.
O=C(NNC(=S)Nc1ccccc1Cl)c1ccccc1	56*	1	2	3	91*	65*	16	22	28	28	34
Nc1ccc(-c2nc3cc([N+](=O)[O-])ccc3o2)cc1	38	-424	-10	4	56*	63*	11	43	85*	54*	10
Cc1cccc(-c2cc3c(nn2)-c2ccccc2C3=O)c1	95*	32	0	1	100*	90*	32	74*	88*	83*	34
O=C(O)Cn1nnc(-c2ccc(OCc3ccccc3Cl)cc2)n1	0	.	.	.	3	17	.	.	.	.	.
SMILES	SENP8 block-1	SENP8 block-2	CendR NRP1 mod	SENP1 inh	SENP7 block	SENP6 inh	SENP8 confirm	SENP6 conf	SENP7 conf	Casp3 SENP sel	Luc interf
O=C1NC(Cc2ccc(O)cc2)c2nc3ccc(Br)cc3c(=O)n2-c2ccc(Cl)cc21 (configuration not stated)	-16	.	.	.	-3	-16	.	.	.	.	.
C/C(=N\NC(=O)c1ccccc1O)C1C(=O)c2ccccc2C1=O	93*	36	-32	10	87*	94*	98*	98*	102*	89*	74*
Cc1cccc2c(N=Nc3ccccc3)c(O)[nH]c12	-9	19	107	10	54*	-3	12	13	35	12	7
O=C(Nc1ccc(Cl)c(Cl)c1)c1ccccc1	84*	8	22	-2	80*	90*	-26	79*	96*	57*	27
CC(C)(C)c1ccc(C(=O)Nc2ccc(Cl)cc2)cc1	7	5	9	1	10	7	.	.	.	.	.
Cc1cc(=O)n2c3c(c4c(cc13)c(CN(C)C)cc(=O)n4C)OC2	.	-498	10	-3	.	.	.	.	.	.	.
O=C(O)Cn1ncc2ccccc2c1=O	-5	6	-1	0	-10	-2	.	.	.	.	.
Cc1ccc(/C=N/OC(=O)c2nn(C)cc2Cl)cc1	50*	8	-2	-1	66*	66*	-5	21	62*	34	49

Screens as filed in PubChem BioAssay.
